The target in data set [1] is hERG (KCNH2) (Homo sapiens, UniProt Q12809). The data set can be described thus: Displacement of [35S]-MK0499 from human ERG receptor expressed in HEK293 cells at 10 uM. The class given is cell-based. The settings on record: HEK293 cells expressing human ERG, probe [35S]-MK0499. The essentials: (§1)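 Binding assay measuring displacement of radiolabelled ligand (35S-MK-0499 for hERG; 3H-diltiazem for Cav1.2); % inhibition at 10 µM test compound.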

Data set [2] is described as follows: Bioavailability in rat at 3.0 mg/kg, po. The class given is ADME, organism-based. The settings on record: in vivo.
The nature of data set [3]: Bioavailability in dog at 1.5 mg/kg, po. Conditions: in vivo. The class given is ADME, organism-based, Canis lupus familiaris.
Data set [4] in a line: Cmax in rat at 1.0 mg/kg, iv or 3.0 mg/kg, po. The settings on record: in vivo. Format: ADME, organism-based.
The nature of data set [5]: Cmax in dog at 0.38 mg/kg, iv or 1.5 mg/kg, po. Format: ADME, organism-based, Canis lupus familiaris. The settings on record: in vivo.
Data set [6] is described as follows: Plasma clearance in rat at 1.0 mg/kg, iv or 3.0 mg/kg, po. The class given is ADME, organism-based.
Data set [7] can be described thus: Plasma clearance in dog at 0.38 mg/kg, iv or 1.5 mg/kg, po. Format: ADME, organism-based, Canis lupus familiaris.
A short description of data set [8]: Half life in rat at 1.0 mg/kg, iv or 3.0 mg/kg, po. The class given is ADME, organism-based. The settings on record: in vivo.
Data set [9] can be described thus: Half life in dog at 0.38 mg/kg, iv or 1.5 mg/kg, po. The settings on record: in vivo. The class given is ADME, organism-based, Canis lupus familiaris.
Data set [10] concerns the target T1, Sodium channel protein type 9 subunit alpha (Homo sapiens, UniProt Q15858). Nature of the data set: Binding affinity at human inactive state Nav1.7 by whole cell electrophysiology.
The subject of data set [11] is Rattus norvegicus. The data set can be described thus: Blockade of spontaneous neuronal firing in rat peripheral axotomy model at 2 mg/kg, iv after 30 mins. The class given is functional. Conditions: 0.5 h. The essentials: (§2)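 Iv infusion given after baseline spontaneous firing frequency was established; firing frequency then recorded for 60 min post-dose, with % inhibition at 10, 30 and 60 min; n = 6.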

The subject of data set [12] is Rattus norvegicus. Nature of the data set: Blockade of spontaneous neuronal firing in rat peripheral axotomy model at 2 mg/kg, iv after 10 mins. Format: functional. The essentials: as §2
The subject of data set [13] is Rattus norvegicus. Nature of the data set: Blockade of spontaneous neuronal firing in rat peripheral axotomy model at 2 mg/kg, iv after 60 mins. The class given is functional. The settings on record: 1 h. The method, boiled down: as §2
Data set [14] has as its system Rattus norvegicus. The data set can be described thus: Reversal of allodynia in rat spinal nerve ligation model at 10 mg/kg, po after 2 hrs. The class given is functional. The essentials:
(§3)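 L5 spinal nerve ligated and transected in rats to induce neuropathy; tactile allodynia measured with calibrated Von Frey filaments before and 1 week after surgery. Rats with significant allodynia were dosed orally and % reversal of allodynia determined at 2 and 4 h post-dose; n = 8.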

Data set [15] has as its system Rattus norvegicus. The data set can be described thus: Reversal of allodynia in rat spinal nerve ligation model at 10 mg/kg, po after 4 hrs. The class given is functional. The essentials:
as §3

Data set [16] has as its target Voltage-dependent L-type calcium channel subunit alpha-1C (Homo sapiens, UniProt Q13936). Nature of the data set: Displacement of [3H]diltiazem from human Cav1.2 expressed in HEK293 cells. Format: cell-based. The essentials: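 Cav1.2 binding assay measuring displacement of 3H-diltiazem.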
In general terms: Displacement assays read how much labelled ligand stays bound in the presence of the test substance.

Data set [17] addresses T1, Sodium channel protein type 9 subunit alpha. The data set can be described thus: Blockade of human Nav1.7 by FRET assay. The method, boiled down: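 Functional membrane-potential assay of channel block on human Nav1.7; read-out is FRET between two membrane-associated dyes; IC50 in nM.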
Data set [18] addresses Cav1.2 (L-type calcium channel subunit alpha-1C) (Homo sapiens, UniProt Q13936). Nature of the data set: Displacement of [3H]diltiazem from human Cav1.2 expressed in HEK293 cells at 10 uM. The settings on record: HEK293 cells expressing human Cav1.2, probe [3H]diltiazem. The class given is cell-based. The essentials:
as §1

T1 sequence (Q15858 whole entry, the tested form may be a part): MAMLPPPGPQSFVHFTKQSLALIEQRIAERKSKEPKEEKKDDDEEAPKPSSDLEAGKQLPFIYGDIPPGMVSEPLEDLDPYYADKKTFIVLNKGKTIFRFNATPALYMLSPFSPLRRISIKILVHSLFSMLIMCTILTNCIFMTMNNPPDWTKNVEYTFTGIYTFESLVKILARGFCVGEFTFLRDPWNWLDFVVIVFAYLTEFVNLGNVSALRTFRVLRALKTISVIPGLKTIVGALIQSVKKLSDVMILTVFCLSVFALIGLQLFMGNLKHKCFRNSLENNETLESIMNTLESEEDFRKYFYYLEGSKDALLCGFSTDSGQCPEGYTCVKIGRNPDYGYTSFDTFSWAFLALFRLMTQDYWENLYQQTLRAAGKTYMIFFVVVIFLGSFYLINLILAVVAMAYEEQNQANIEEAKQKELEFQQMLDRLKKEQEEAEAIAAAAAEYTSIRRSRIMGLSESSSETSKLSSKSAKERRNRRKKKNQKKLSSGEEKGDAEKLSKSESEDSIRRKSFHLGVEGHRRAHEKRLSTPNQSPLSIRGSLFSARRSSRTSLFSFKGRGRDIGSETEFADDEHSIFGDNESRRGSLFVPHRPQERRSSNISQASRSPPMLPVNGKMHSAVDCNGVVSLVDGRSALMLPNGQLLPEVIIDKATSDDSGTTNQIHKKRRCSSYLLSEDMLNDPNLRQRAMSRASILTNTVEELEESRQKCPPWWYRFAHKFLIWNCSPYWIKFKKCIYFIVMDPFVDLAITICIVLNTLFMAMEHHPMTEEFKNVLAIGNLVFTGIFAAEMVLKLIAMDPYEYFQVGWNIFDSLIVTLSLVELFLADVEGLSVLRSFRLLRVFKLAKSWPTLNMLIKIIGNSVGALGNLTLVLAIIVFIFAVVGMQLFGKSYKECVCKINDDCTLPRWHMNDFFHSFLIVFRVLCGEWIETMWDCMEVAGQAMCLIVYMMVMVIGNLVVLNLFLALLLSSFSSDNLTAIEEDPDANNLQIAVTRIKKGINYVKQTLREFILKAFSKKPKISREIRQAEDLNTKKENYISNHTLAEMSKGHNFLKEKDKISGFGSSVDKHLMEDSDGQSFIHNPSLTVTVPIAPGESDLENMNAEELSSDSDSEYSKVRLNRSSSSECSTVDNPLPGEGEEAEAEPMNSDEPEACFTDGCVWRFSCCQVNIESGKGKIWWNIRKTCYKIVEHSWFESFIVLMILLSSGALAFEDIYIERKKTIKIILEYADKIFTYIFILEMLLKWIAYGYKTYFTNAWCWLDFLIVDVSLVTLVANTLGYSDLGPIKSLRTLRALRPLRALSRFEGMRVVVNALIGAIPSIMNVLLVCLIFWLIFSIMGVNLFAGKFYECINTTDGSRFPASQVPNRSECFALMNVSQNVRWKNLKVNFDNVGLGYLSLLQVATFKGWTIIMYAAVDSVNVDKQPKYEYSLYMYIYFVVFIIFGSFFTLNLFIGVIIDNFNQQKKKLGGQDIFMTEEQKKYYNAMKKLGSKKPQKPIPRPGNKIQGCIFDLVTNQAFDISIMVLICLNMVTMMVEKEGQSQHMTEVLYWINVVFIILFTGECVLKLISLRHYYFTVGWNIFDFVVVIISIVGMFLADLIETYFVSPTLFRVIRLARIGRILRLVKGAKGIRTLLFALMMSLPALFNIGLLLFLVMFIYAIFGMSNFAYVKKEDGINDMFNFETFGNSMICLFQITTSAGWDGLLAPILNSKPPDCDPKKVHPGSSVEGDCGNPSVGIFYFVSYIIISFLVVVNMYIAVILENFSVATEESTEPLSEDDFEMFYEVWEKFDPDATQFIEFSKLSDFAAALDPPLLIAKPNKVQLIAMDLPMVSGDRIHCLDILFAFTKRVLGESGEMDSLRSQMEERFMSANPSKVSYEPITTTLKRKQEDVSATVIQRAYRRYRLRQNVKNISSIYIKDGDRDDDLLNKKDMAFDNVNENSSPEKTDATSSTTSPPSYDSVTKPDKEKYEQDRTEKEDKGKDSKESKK
Sequence of hERG (KCNH2) (Q12809 whole entry): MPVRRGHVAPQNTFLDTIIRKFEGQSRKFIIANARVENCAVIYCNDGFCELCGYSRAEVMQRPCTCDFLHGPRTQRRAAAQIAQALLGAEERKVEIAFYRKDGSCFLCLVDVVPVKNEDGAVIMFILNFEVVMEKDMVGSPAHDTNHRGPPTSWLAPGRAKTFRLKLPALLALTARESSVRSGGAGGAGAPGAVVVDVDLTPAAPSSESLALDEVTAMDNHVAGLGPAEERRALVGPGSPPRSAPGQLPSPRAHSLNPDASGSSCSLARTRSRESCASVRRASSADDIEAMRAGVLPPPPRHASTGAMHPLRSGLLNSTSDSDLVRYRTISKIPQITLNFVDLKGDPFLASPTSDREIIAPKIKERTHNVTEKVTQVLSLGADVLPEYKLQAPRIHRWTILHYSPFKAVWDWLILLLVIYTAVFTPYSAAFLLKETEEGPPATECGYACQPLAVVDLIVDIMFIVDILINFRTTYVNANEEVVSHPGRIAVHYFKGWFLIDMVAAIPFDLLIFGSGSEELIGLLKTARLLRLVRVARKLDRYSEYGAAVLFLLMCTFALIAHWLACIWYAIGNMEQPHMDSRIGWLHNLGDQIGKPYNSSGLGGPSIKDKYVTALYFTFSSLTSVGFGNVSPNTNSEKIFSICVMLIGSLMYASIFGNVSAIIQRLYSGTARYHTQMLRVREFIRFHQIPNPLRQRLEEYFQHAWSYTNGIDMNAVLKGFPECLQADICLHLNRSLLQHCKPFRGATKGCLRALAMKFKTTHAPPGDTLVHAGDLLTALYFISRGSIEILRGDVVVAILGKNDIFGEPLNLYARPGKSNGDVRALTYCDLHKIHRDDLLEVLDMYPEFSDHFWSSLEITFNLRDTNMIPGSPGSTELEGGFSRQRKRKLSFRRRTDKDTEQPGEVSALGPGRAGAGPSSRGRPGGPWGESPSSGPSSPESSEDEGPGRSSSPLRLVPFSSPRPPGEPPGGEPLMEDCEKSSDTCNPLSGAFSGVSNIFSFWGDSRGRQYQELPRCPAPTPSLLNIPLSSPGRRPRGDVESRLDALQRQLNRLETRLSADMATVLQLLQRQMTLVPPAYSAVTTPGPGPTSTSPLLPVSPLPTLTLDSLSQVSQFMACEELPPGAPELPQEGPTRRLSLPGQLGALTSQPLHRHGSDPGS

Take `CC(C)N1C(=O)[C@H](NC(=O)[C@@H](Cc2ccccc2OC(F)(F)F)NC(=O)OC(C)(C)C)CCc2ccccc21`: the inhibition (commonly the percentage by which the read-out fell short of the control) at 10 µM in data set [1] is 18%. Moreover, the bioavailability – broadly, the share of a dose that reaches the circulation, judged against a reference dose that is usually intravenous – was determined as 24% in data set [2] and 9% in data set [3]. The Cmax (in general, the highest concentration seen after dosing) in data set [4] is 300 nM; in data set [5], 70 nM. For the same compound, the clearance turned out to be 24 mL/min/kg in [6] and 15 mL/min/kg in data set [7]. The half-life (commonly the time needed for the level to fall by half in the phase considered) in data set [8] was 138 min; in data set [9] it was 252 min. In [10], the Ki – broadly, the equilibrium dissociation constant of an inhibitor or competing ligand from its target – worked out at 40 nM. In addition, the inhibition in vivo – broadly, the change of the read-out against control, counted positive when it falls – at 2 mg/kg in data set [11] turned out to be 100%; in [12] it was 100%; in [13], 93%. Further, the Activity in data set [14] is on record as 43%; in data set [15], 40%. Besides, the values for the IC50 in data set [16] and in data set [17] were 3500 nM and 35 nM, respectively.

In turn, `CC(C)N1C(=O)[C@@H](NC(=O)[C@@H](Cc2ccccc2OC(F)(F)F)NC(=O)OC(C)(C)C)CCc2ccccc21` gave an inhibition at 10 µM in data set [1] of 20%. For the same compound, the bioavailability in [2] came to 15%. In data set [4], this compound came in with a Cmax of 140 nM. The compound also showed a clearance in [6] of 55 mL/min/kg. Besides, the half-life in [8] was 126 min. Besides, the IC50 (as a rule, the concentration at which inhibition is half-maximal) in data set [16] stood at 1730 nM; in data set [17], 32 nM.

`CC(C)N1C(=O)[C@H](NC(=O)[C@@H](Cc2ccccc2F)NC(=O)OC(C)(C)C)CCc2ccccc21`: the inhibition at 10 µM turned out to be 8% in data set [1] and 11% in [18]. In [2], this compound gave a bioavailability of 14%. Moreover, in data set [4], the peak level (Cmax) was 100 nM. Besides, the clearance in [6] came to 41 mL/min/kg. This compound gave a half-life in data set [8] of 90 min. The IC50 in data set [17] came to 44 nM.

(Values after ChEMBL document CHEMBL1140675, “Discovery of a novel class of benzazepinone Na(v)1.7 blockers: potential treatments for neuropathic pain” (Bioorg Med Chem Lett, 2007).)
